From ChEMBL document CHEMBL1157829, “2-imino-thiazolidin-4-one derivatives as potent, orally active S1P1 receptor agonists” (J Med Chem, 2010)
pEC50, pIC50: −log10 of the molar value. Calls of active or inactive are those of the source. The rule behind the calls is not given here.

How the values were obtained:
[1] = Clearance in Wistar rat at 10 mg/kg, po and 1 mg/kg, iv; type: ADME, organism-based; details: in vivo
Method in brief: (§1)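 Male Wistar rats (n = 3) were dosed at 10 mg/kg orally and 1 mg/kg intravenously. Plasma pharmacokinetic parameters were derived from these runs.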

[2] = biological target: T1, Sphingosine 1-phosphate receptor 1 (Homo sapiens, UniProt P21453); assay: Agonist activity at human recombinant S1P1 receptor expressed in CHO cells by GTPgammaS binding assay; type: functional, cell-based
T1 sequence (P21453 whole entry): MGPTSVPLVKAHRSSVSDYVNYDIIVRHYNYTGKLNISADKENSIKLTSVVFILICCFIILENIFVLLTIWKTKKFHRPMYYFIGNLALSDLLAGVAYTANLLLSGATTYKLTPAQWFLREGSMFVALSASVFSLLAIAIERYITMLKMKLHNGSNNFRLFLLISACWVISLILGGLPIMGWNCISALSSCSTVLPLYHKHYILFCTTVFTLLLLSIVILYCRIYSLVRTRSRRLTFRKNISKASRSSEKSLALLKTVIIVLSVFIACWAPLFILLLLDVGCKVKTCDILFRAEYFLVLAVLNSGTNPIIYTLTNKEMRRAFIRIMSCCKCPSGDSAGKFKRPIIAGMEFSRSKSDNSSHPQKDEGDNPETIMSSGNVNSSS

[3] = Intrinsic clearance in rat hepatocytes at 1 uM by LC-MS/MS analysis measured per million cells; type: ADME, cell-based, Liver, Hepatocyte
[4] = biological target: T2, Sphingosine 1-phosphate receptor 3 (Homo sapiens, UniProt Q99500); assay: Agonist activity at human recombinant S1P3 receptor expressed in CHO cells by GTPgammaS binding assay; type: functional, cell-based
T2 sequence (Q99500 whole entry): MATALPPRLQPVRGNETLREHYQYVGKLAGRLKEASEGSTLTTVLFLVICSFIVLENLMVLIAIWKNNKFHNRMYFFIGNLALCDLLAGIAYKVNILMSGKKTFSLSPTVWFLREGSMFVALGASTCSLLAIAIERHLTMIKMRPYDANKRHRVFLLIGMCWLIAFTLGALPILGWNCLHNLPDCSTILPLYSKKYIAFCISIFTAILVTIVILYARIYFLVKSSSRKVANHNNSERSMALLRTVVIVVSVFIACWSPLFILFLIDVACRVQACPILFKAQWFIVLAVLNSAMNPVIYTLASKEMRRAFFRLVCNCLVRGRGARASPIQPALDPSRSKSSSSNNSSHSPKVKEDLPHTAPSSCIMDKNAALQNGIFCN
Method in brief: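 Membranes from CHO cells expressing recombinant human receptor. Buffer 20 mM Hepes pH 7.4, 100 mM NaCl, 5 mM MgCl2, 0.1% fatty-acid-free BSA, 2.5% DMSO, GDP (1 uM for S1P1, 3 uM for S1P3), 50 pM 35S-GTPγS. Compound preincubated with membranes 30 min at room temperature, then 1 h with 35S-GTPγS. Reaction filtered and bound label counted. Specific binding is the 10 uM S1P signal minus the no-agonist signal. EC50 is the concentration giving 50% of specific binding; three independent assays.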

[5] = Cmax in Wistar rat at 10 mg/kg, po and 1 mg/kg, iv; type: ADME, organism-based; details: in vivo; method in brief: as §1
[6] = Volume of distribution at steady state in Wistar rat at 10 mg/kg, po and 1 mg/kg, iv; type: ADME, organism-based; details: in vivo, read-out: Vdss; method in brief: as §1
[7] = Intrinsic clearance in Wistar rat liver microsomes at 1 uM by LC-MS/MS analysis measured per mg of protein; type: ADME, Microsome
[8] = Bioavailability in Wistar rat at 10 mg/kg, po and 1 mg/kg, iv; type: ADME, organism-based; details: in vivo; method in brief: as §1
[9] = Half life in Wistar rat at 10 mg/kg, po and 1 mg/kg, iv; type: ADME, organism-based; details: in vivo; method in brief: as §1
[10] = Intrinsic clearance in human liver microsomes at 1 uM by LC-MS/MS analysis measured per mg of protein; type: ADME, Microsome
[11] = Half life in human administered as single ascending dose; type: ADME, organism-based; details: in vivo
[12] = Volume of distribution at steady state in Beagle dog at 3 mg/kg, po and 0.3 mg/kg, iv; type: ADME, organism-based, Canis lupus familiaris; details: in vivo, read-out: Vdss
Method in brief: (§2)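 Fed male beagle dogs (n = 3) were dosed at 3 mg/kg orally and 0.3 mg/kg intravenously. Plasma exposure was measured to derive bioavailability, Cmax, half-life, clearance and Vss.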

[13] = Bioavailability in Wistar rat at 3 mg/kg, po and 0.3 mg/kg, iv; type: ADME, organism-based; details: in vivo
Method in brief: (§3)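 Male Wistar rats (n = 3) were dosed at 3 mg/kg orally and 0.3 mg/kg intravenously. Plasma pharmacokinetic parameters were derived from these runs.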

[14] = biological target: T3, Sphingosine 1-phosphate receptor 2 (Homo sapiens, UniProt O95136); assay: Displacement of [33P]S1P from human recombinant S1P2 receptor expressed in HEK cells by scintillation counting; type: cell-based, HEK293
T3 sequence (O95136 whole entry): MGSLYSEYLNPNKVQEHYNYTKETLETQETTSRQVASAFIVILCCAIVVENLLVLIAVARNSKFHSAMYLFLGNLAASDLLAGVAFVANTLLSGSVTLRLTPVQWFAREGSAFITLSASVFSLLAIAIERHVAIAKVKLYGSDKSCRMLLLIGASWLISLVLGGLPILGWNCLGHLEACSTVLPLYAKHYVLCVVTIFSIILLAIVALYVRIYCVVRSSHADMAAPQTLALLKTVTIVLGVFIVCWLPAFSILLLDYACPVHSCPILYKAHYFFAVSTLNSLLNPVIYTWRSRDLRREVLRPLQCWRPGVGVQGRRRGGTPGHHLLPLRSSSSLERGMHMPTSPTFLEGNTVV

[15] = Clearance in Beagle dog at 3 mg/kg, po and 0.3 mg/kg, iv; type: ADME, organism-based, Canis lupus familiaris; details: in vivo; method in brief: as §2
Rattus norvegicus [16] = assay: Immunomodulatory activity in normotensive Wistar rat assessed as change in circulating lymphocytes count at 10 mg/kg, po after 3 hrs relative to control; type: functional
Method in brief: (§4)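 Normotensive male Wistar rats were housed on a 12 h light/dark cycle with free chow and water. Compound was dissolved in DMSO and added to 7.5% aqueous gelatin (final 5% DMSO), then given by gavage at 10 mg/kg (n = 6). Vehicle was 95% gelatin (7.5%)/5% DMSO (n = 30). Blood was taken before dosing and at 3, 6 and 24 h and counted by hematology analyzer. Counts are % change from t = 0 h ± SEM.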

[17] = Bioavailability in Beagle dog at 3 mg/kg, po and 0.3 mg/kg, iv; type: ADME, organism-based, Canis lupus familiaris; details: in vivo; method in brief: as §2
[18] = Cmax in Beagle dog at 3 mg/kg, po and 0.3 mg/kg, iv; type: ADME, organism-based, Canis lupus familiaris; details: in vivo; method in brief: as §2
[19] = biological target: T3, Sphingosine 1-phosphate receptor 2; assay: Agonist activity at human recombinant S1P2 receptor expressed in HEK cells by GTPgammaS binding assay; type: functional, HEK293
Canis familiaris = assay: Immunomodulatory activity in Beagle dog assessed as decrease in circulating lymphocytes count at 5 mg/kg, po after 24 hrs; type: functional, organism-based; design: dose 5 mg/kg; details: Canis lupus familiaris
[20] = biological target: T4, Sphingosine 1-phosphate receptor 4 (Homo sapiens) (UniProt O95977); assay: Agonist activity at human recombinant S1P4 receptor expressed in CHO cells at 10 uM by GTPgammaS binding assay relative to S1P; type: functional, cell-based
T4 sequence (whole entry): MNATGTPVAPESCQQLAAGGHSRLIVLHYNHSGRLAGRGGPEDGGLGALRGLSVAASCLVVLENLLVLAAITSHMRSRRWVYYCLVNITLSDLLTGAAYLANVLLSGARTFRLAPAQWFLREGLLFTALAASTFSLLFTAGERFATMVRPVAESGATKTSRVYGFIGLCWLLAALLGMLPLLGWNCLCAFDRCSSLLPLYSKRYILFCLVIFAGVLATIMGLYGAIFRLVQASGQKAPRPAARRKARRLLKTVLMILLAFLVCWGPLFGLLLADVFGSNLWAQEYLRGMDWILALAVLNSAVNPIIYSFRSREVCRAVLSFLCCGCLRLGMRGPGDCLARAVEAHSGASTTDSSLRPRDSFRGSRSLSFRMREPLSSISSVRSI
Method in brief: (§5)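 In the same CHO-membrane 35S-GTPγS binding assay with human receptor, maximal activity at 10 uM compound was expressed as a percentage of the effect induced by S1P.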

[21] = biological target: T5, Sphingosine 1-phosphate receptor 4 (Homo sapiens, UniProt O95977); assay: Displacement of [33P]S1P from human recombinant S1P4 receptor expressed in CHO cells by scintillation counting; type: cell-based
T5 sequence (O95977 whole entry): T4 sequence (whole entry)

[22] = biological target: T6, Sphingosine 1-phosphate receptor 5 (Homo sapiens, UniProt Q9H228); assay: Agonist activity at human recombinant S1P5 receptor expressed in CHO cells by GTPgammaS binding assay; type: functional, cell-based
T6 sequence (Q9H228 whole entry): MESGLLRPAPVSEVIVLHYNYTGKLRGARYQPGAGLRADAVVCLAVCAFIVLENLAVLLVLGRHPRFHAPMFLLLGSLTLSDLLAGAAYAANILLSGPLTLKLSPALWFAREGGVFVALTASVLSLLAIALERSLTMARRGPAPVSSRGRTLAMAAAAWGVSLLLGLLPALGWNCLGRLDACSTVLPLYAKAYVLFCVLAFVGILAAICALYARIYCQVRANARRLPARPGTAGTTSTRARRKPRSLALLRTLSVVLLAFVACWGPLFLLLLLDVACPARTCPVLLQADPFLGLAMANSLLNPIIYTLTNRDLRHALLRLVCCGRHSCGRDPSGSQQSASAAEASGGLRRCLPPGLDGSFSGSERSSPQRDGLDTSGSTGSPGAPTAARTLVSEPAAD

[23] = biological target: T1, Sphingosine 1-phosphate receptor 1; assay: Agonist activity at human recombinant S1P1 receptor expressed in HEK cells by GTPgammaS binding assay; type: functional, cell-based, HEK293
Method in brief: (§6)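 Membranes from cells expressing recombinant receptor. Buffer: 20 mM Hepes pH 7.4, 100 mM NaCl, 5 mM MgCl2, 0.1% fatty-acid-free BSA, 2.5% DMSO. GDP 1 µM for S1P1, 3 µM for S1P3. Compound preincubated with membranes 30 min at RT, then 50 pM 35S-GTPγS added for 1 h at RT. Bound label collected by filtration and counted. […] Values are geometric means of independent experiments.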

[24] = Volume of distribution at steady state in Wistar rat at 3 mg/kg, po and 0.3 mg/kg, iv; type: ADME, organism-based; details: in vivo, read-out: Vdss; method in brief: as §3
[25] = biological target: T1, Sphingosine 1-phosphate receptor 1; assay: Displacement of [33P]S1P from human recombinant S1P1 receptor expressed in HEK cells by scintillation counting; type: cell-based, HEK293; details: read-out: IC50
Method in brief: (§7)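 33P-S1P binding to membranes of recombinant receptor-expressing cells. IC50 reported as the geometric mean of independent experiments, with the geometric standard deviation.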

[26] = Intrinsic clearance in Beagle dog hepatocytes at 1 uM by LC-MS/MS analysis measured per million cells; type: ADME, cell-based, Canis lupus familiaris, Liver, Hepatocyte
[27] = biological target: T6, Sphingosine 1-phosphate receptor 5; assay: Displacement of [33P]S1P from human recombinant S1P5 receptor expressed in CHO cells by scintillation counting; type: cell-based
[28] = Half life in Wistar rat at 3 mg/kg, po and 0.3 mg/kg, iv; type: ADME, organism-based; details: in vivo; method in brief: as §3
Rattus norvegicus [29] = assay: Immunomodulatory activity in normotensive Wistar rat assessed as change in circulating lymphocytes count at 10 mg/kg, po after 24 hrs relative to control; type: functional; method in brief: as §4
[30] = Half life in Beagle dog at 3 mg/kg, po and 0.3 mg/kg, iv; type: ADME, organism-based, Canis lupus familiaris; details: in vivo; method in brief: as §2
[31] = biological target: T2, Sphingosine 1-phosphate receptor 3; assay: Agonist activity at human recombinant S1P3 receptor expressed in HEK cells by GTPgammaS binding assay; type: functional, HEK293; method in brief: as §6
[32] = biological target: T5, Sphingosine 1-phosphate receptor 4; assay: Agonist activity at human recombinant S1P4 receptor expressed in CHO cells by GTPgammaS binding assay; type: functional, cell-based
[33] = biological target: T6, Sphingosine 1-phosphate receptor 5; assay: Agonist activity at human recombinant S1P5 receptor expressed in CHO cells at 10 uM by GTPgammaS binding assay relative to S1P; type: functional, cell-based; method in brief: as §5
[34] = biological target: T2, Sphingosine 1-phosphate receptor 3; assay: Displacement of [33P]S1P from human recombinant S1P3 receptor expressed in HEK cells by scintillation counting; type: cell-based, HEK293; details: read-out: IC50; method in brief: as §7
[35] = Clearance in Wistar rat at 3 mg/kg, po and 0.3 mg/kg, iv; type: ADME, organism-based; details: in vivo; method in brief: as §3
Rattus norvegicus [36] = assay: Immunomodulatory activity in normotensive Wistar rat assessed as change in circulating lymphocytes count at 10 mg/kg, po after 6 hrs relative to control; type: functional; method in brief: as §4
[37] = Cmax in Wistar rat at 3 mg/kg, po and 0.3 mg/kg, iv; type: ADME, organism-based; details: in vivo; method in brief: as §3
[38] = Intrinsic clearance in Beagle dog liver microsomes at 1 uM by LC-MS/MS analysis measured per mg of protein; type: ADME, Canis lupus familiaris, Microsome
Rattus norvegicus [39] = assay: Immunomodulatory activity in normotensive Wistar rat assessed as change in circulating lymphocytes count at 30 mg/kg, po after 3 to 24 hrs relative to control; type: functional, organism-based; design: dose 30 mg/kg
Method in brief: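 Normotensive male Wistar rats received compound by gavage as a suspension in 7.5% gelatin with 5% DMSO. Blood lymphocytes were counted on a hematology analyzer before dosing and at 3, 6 and 24 h after dosing.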

For CC(C)/N=C1\S/C(=C\c2ccc(OCCO)cc2)C(=O)N1c1ccccc1, the clearance [1] was 32 mL/min/kg, the pEC50 [2] was 7.02 and the hepatocyte CLint at 1 µM [3] was 12 µL/min/1e6 cells. The pEC50 [4] was 6.94, the Cmax [5] was 499 ng/mL and the Vd [6] was 4 L/kg. For the same compound, the microsomal CLint at 1 µM [7] was 4 µL/min/mg, the bioavailability [8] was 72% and the half-life [9] was 120 min. For the same compound, the microsomal CLint at 1 µM [10] was 4 µL/min/mg.

With CCC/N=C1\S/C(=C\c2ccc(OC[C@@H](O)CO)c(Cl)c2)C(=O)N1c1ccccc1C the pEC50 [2] was 8.04, the hepatocyte CLint at 1 µM [3] was 3.7 µL/min/1e6 cells and the half-life [11] was 1320 min. The Vd [12] was 0.9 L/kg, the bioavailability [13] was 35% and the pIC50 [14] was < 5.00. For the same compound, the clearance [15] was 1.3 mL/min/kg, the Activity (Rattus norvegicus [16]) was -65% and the bioavailability [17] was 69%. For the same compound, the Cmax [18] was 1360 ng/mL, the pEC50 [19] was < 5.00 and the Activity (Canis familiaris) was “Active”. It also gave a pEC50 [4] of 6.91, an Activity [20] of 18% and a pIC50 [21] of 5.71. It also gave a pEC50 [22] of 7.23, a pEC50 [23] of 8.24 and a microsomal CLint at 1 µM [7] of 56 µL/min/mg. It also gave a Vd [24] of 3.3 L/kg, a pIC50 [25] of 8.22 and a hepatocyte CLint at 1 µM [26] of 1 µL/min/1e6 cells. For the same compound, the pIC50 [27] was 6.85, the half-life [28] was 78 min and the Activity (Rattus norvegicus [29]) was -18%. For the same compound, the half-life [30] was 600 min, the pEC50 [31] was 6.98 and the pEC50 [32] was 5.96. The Activity [33] was 42%, the pIC50 [34] was 5.68 and the microsomal CLint at 1 µM [10] was 4 µL/min/mg. The clearance [35] was 25 mL/min/kg, the Activity (Rattus norvegicus [36]) was -63% and the Cmax [37] was 409 ng/mL. The microsomal CLint at 1 µM [38] was 7 µL/min/mg.

For CCC/N=C1\S/C(=C\c2ccc(O)c(Cl)c2)C(=O)N1c1ccccc1C, the Activity (Rattus norvegicus [39]) was “inactive”, the bioavailability [13] was < 1% and the Activity (Rattus norvegicus [16]) was 29%. For the same compound, the pEC50 [4] was 7.09, the microsomal CLint at 1 µM [7] was 229 µL/min/mg and the Vd [24] was 1.1 L/kg. It also gave a half-life [28] of 12 min, an Activity (Rattus norvegicus [29]) of 40% and a microsomal CLint at 1 µM [10] of 7 µL/min/mg. It also gave a clearance [35] of 92 mL/min/kg, an Activity (Rattus norvegicus [36]) of 24% and a Cmax [37] of 8.1 ng/mL.
